Laboratory results as given in ChEMBL document CHEMBL1154716, “Synthesis of some new S-triazine based chalcones and their derivatives as potent antimicrobial agents” (2010).
≈ marks a conversion by molar mass, not a printed value. Calls of active or inactive are those of the source. No cut-off for these calls is given here.

How the values were obtained:
Escherichia coli [1] = test: Antimicrobial activity against Escherichia coli at 1 umol/disk after 24 hrs by disk diffusion assay; type: functional
Method in brief: (§1)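 Disc diffusion on 4 mm filter discs. Bacteria are grown overnight in LB at 28 C, then adjusted in saline to 1.0 × 10^5 cfu/ml. The suspension is mixed into top agar over peptone agar plates. Plates are incubated 24 h at 28 C, and growth-inhibition zone diameter is measured. Streptomycin and ampicillin controls are applied from a 1 mg/ml stock. Tests are done in duplicate.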

Micrococcus flavus [2] = test: Antimicrobial activity against Micrococcus flavus at 1 umol/disk after 24 hrs by disk diffusion assay; type: functional; method in brief: as §1
Pseudomonas aeruginosa [3] = test: Antimicrobial activity against Pseudomonas aeruginosa after 24 hrs by microdilution technique; type: functional
Method in brief: (§2)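 Broth microdilution in LB medium. Inoculum is 1.0 × 10^4 cfu per well, from a saline-adjusted suspension of 1.0 × 10^5 cfu/ml. Compounds are dissolved in DMSO. Incubated 24 h at 28 C. MIC is the lowest concentration with no visible growth under a binocular microscope. MBC is read by subculture into fresh broth for 72 h, with no growth taken as 99.5% kill. OD is read at 655 nm.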

Enterobacter cloacae [4] = test: Antimicrobial activity against Enterobacter cloacae at 1 umol/disk after 24 hrs by disk diffusion assay; type: functional; method in brief: as §1
Escherichia coli [5] = test: Antimicrobial activity against Escherichia coli at 1 umol/spot after 18 hrs by TLC-bioautographic method; type: functional
Method in brief: (§3)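 TLC bioautography. Samples are spotted on silica gel TLC plates, then sprayed with bacteria (1.0 × 10^5 cfu/ml) in tryptic soy broth. Plates are incubated 18 h at 37 C and sprayed with 3% aqueous p-iodonitrotetrazolium violet. After a further 3 h, growth is stopped with 70% EtOH. White zones on a pink background are scored as inhibition-zone diameter with standard errors.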

Pseudomonas aeruginosa [6] = test: Antimicrobial activity against Pseudomonas aeruginosa at 10 ug/disk after 24 hrs by disk diffusion assay; type: functional; settings: read-out: IZ; method in brief: as §1
Salmonella typhimurium [7] = test: Antimicrobial activity against Salmonella Typhimurium at 10 ug/disk after 24 hrs by disk diffusion assay; type: functional, organism-based; settings: Salmonella enterica subsp. enterica serovar Typhimurium; method in brief: as §1
Bacillus cereus [8] = test: Antimicrobial activity against Bacillus cereus at 1 umol/spot after 18 hrs by TLC-bioautographic method; type: functional; method in brief: as §3
Salmonella typhimurium [9] = test: Antimicrobial activity against Salmonella Typhimurium after 24 hrs by microdilution technique; type: functional, Salmonella enterica subsp. enterica serovar Typhimurium; settings: Salmonella enterica; method in brief: as §2
Staphylococcus aureus [10] = test: Antimicrobial activity against Staphylococcus aureus at 1 umol/spot after 18 hrs by TLC-bioautographic method; type: functional; method in brief: as §3
Salmonella typhimurium [11] = test: Antimicrobial activity against Salmonella Typhimurium at 1 umol/spot after 18 hrs by TLC-bioautographic method; type: functional; settings: Salmonella enterica subsp. enterica serovar Typhimurium; method in brief: as §3
Salmonella typhimurium [12] = test: Antimicrobial activity against Salmonella Typhimurium at 1 umol/disk after 24 hrs by disk diffusion assay; type: functional, organism-based; settings: Salmonella enterica subsp. enterica serovar Typhimurium; method in brief: as §1
Listeria monocytogenes [13] = test: Antimicrobial activity against Listeria monocytogenes at 1 umol/disk after 24 hrs by disk diffusion assay; type: functional; method in brief: as §1
Micrococcus flavus [14] = test: Antimicrobial activity against Micrococcus flavus at 10 ug/disk after 24 hrs by disk diffusion assay; type: functional; method in brief: as §1
Enterobacter cloacae [15] = test: Antimicrobial activity against Enterobacter cloacae at 10 ug/disk after 24 hrs by disk diffusion assay; type: functional; method in brief: as §1
Listeria monocytogenes [16] = test: Antimicrobial activity against Listeria monocytogenes at 1 umol/spot after 18 hrs by TLC-bioautographic method; type: functional; method in brief: as §3
Bacillus cereus [17] = test: Antimicrobial activity against Bacillus cereus after 24 hrs by microdilution technique; type: functional; method in brief: as §2
Bacillus cereus [18] = test: Antimicrobial activity against Bacillus cereus at 1 umol/disk after 24 hrs by disk diffusion assay; type: functional; method in brief: as §1
Micrococcus flavus [19] = test: Antimicrobial activity against Micrococcus flavus after 24 hrs by microdilution technique; type: functional; method in brief: as §2
Enterobacter cloacae [20] = test: Antimicrobial activity against Enterobacter cloacae at 1 umol/spot after 18 hrs by TLC-bioautographic method; type: functional; method in brief: as §3
Escherichia coli [21] = test: Antimicrobial activity against Escherichia coli at 10 ug/disk after 24 hrs by disk diffusion assay; type: functional; method in brief: as §1
Staphylococcus aureus [22] = test: Antimicrobial activity against Staphylococcus aureus after 24 hrs by microdilution technique; type: functional; method in brief: as §2
Pseudomonas aeruginosa [23] = test: Antimicrobial activity against Pseudomonas aeruginosa at 1 umol/spot after 18 hrs by TLC-bioautographic method; type: functional; method in brief: as §3
Staphylococcus aureus [24] = test: Antimicrobial activity against Staphylococcus aureus at 1 umol/disk after 24 hrs by disk diffusion assay; type: functional; method in brief: as §1
Micrococcus flavus [25] = test: Antimicrobial activity against Micrococcus flavus at 1 umol/spot after 18 hrs by TLC-bioautographic method; type: functional; method in brief: as §3
Bacillus cereus [26] = test: Antimicrobial activity against Bacillus cereus at 10 ug/disk after 24 hrs by disk diffusion assay; type: functional; method in brief: as §1
Listeria monocytogenes [27] = test: Antimicrobial activity against Listeria monocytogenes at 10 ug/disk after 24 hrs by disk diffusion assay; type: functional; method in brief: as §1
Listeria monocytogenes [28] = test: Antimicrobial activity against Listeria monocytogenes after 24 hrs by microdilution technique; type: functional; method in brief: as §2
Escherichia coli [29] = test: Antimicrobial activity against Escherichia coli after 24 hrs by microdilution technique; type: functional; method in brief: as §2
Staphylococcus aureus [30] = test: Antimicrobial activity against Staphylococcus aureus at 10 ug/disk after 24 hrs by disk diffusion assay; type: functional; method in brief: as §1
Enterobacter cloacae [31] = test: Antimicrobial activity against Enterobacter cloacae after 24 hrs by microdilution technique; type: functional; method in brief: as §2

Row | MIC (Pseudomonas aeruginosa [3]) [µM] | MIC (Salmonella typhimurium [9]) [µM] | MIC (Bacillus cereus [17]) [µM] | Compound | inhibition zone (IZ) (Escherichia coli [1]) | inhibition zone (IZ) (Micrococcus flavus [2]) | MBC (Pseudomonas aeruginosa [3]) [µM] | inhibition zone (IZ) (Enterobacter cloacae [4]) | inhibition zone (IZ) (Escherichia coli [5]) | zone of inhibition at 10 µg/disc (Pseudomonas aeruginosa [6]) [mm] | inhibition zone (IZ) (Salmonella typhimurium [7]) | inhibition zone (IZ) (Bacillus cereus [8]) [millimeter] | MBC (Salmonella typhimurium [9]) [µM] | inhibition zone (IZ) (Staphylococcus aureus [10]) [millimeter] | inhibition zone (IZ) (Salmonella typhimurium [11]) | inhibition zone (IZ) (Salmonella typhimurium [12]) | inhibition zone (IZ) (Listeria monocytogenes [13]) | inhibition zone (IZ) (Enterobacter cloacae [15]) | inhibition zone (IZ) (Listeria monocytogenes [16]) [millimeter] | MBC (Bacillus cereus [17]) [µM] | inhibition zone (IZ) (Bacillus cereus [18]) | further results
1 | 268 (≈ 138 µg/mL) | 268 (≈ 138 µg/mL) | 134 (≈ 69 µg/mL) | COc1ccccc1/C=C/C(=O)c1ccc(Nc2nc(Nc3ccccc3)nc(Nc3ccccc3)n2)cc1 | inactive | inactive | 536 (≈ 276 µg/mL) | inactive | inactive | 6 | inactive | 0.06 | 536 (≈ 276 µg/mL) | 0.07 | inactive | inactive | inactive | inactive | 0.08 | 268 (≈ 138 µg/mL) | inactive | inhibition zone (IZ) (Micrococcus flavus [14]): inactive; MBC (Micrococcus flavus [19]): 536 µM (≈ 276 µg/mL); MIC (Micrococcus flavus [19]): 268 µM (≈ 138 µg/mL); inhibition zone (IZ) (Enterobacter cloacae [20]): 0.08 millimeter; inhibition zone (IZ) (Escherichia coli [21]): inactive; MBC (Staphylococcus aureus [22]): 268 µM (≈ 138 µg/mL); MIC (Staphylococcus aureus [22]): 134 µM (≈ 69 µg/mL); inhibition zone (IZ) (Pseudomonas aeruginosa [23]): inactive; inhibition zone (IZ) (Staphylococcus aureus [24]): inactive; inhibition zone (IZ) (Micrococcus flavus [25]): inactive; inhibition zone (IZ) (Bacillus cereus [26]): inactive; inhibition zone (IZ) (Listeria monocytogenes [27]): inactive; MBC (Listeria monocytogenes [28]): 536 µM (≈ 276 µg/mL); MIC (Listeria monocytogenes [28]): 268 µM (≈ 138 µg/mL); MBC (Escherichia coli [29]): 268 µM (≈ 138 µg/mL); MIC (Escherichia coli [29]): 134 µM (≈ 69 µg/mL); inhibition zone (IZ) (Staphylococcus aureus [30]): inactive; MBC (Enterobacter cloacae [31]): 536 µM (≈ 276 µg/mL); MIC (Enterobacter cloacae [31]): 268 µM (≈ 138 µg/mL)
2 | 211 (≈ 100 µg/mL) | 211 (≈ 100 µg/mL) | 211 (≈ 100 µg/mL) | O=C(/C=C/c1ccco1)c1ccc(Nc2nc(Nc3ccccc3)nc(Nc3ccccc3)n2)cc1 | 0.04 millimeter | 0.04 millimeter | 422 (≈ 200 µg/mL) | inactive | 0.08 millimeter | 6 | inactive | 0.07 | 422 (≈ 200 µg/mL) | 0.08 | inactive | inactive | inactive | inactive | 0.08 | 422 (≈ 200 µg/mL) | inactive | zone of inhibition at 10 µg/disc (Micrococcus flavus [14]; read-out: IZ): 8 mm; MBC (Micrococcus flavus [19]): 844 µM (≈ 400 µg/mL); MIC (Micrococcus flavus [19]): 422 µM (≈ 200 µg/mL); inhibition zone (IZ) (Enterobacter cloacae [20]): 0.08 millimeter; zone of inhibition at 10 µg/disc (Escherichia coli [21]; read-out: IZ): 8 mm; MBC (Staphylococcus aureus [22]): 844 µM (≈ 400 µg/mL); MIC (Staphylococcus aureus [22]): 422 µM (≈ 200 µg/mL); inhibition zone (IZ) (Pseudomonas aeruginosa [23]): inactive; inhibition zone (IZ) (Staphylococcus aureus [24]): inactive; inhibition zone (IZ) (Micrococcus flavus [25]): 0.07 millimeter; inhibition zone (IZ) (Bacillus cereus [26]): inactive; inhibition zone (IZ) (Listeria monocytogenes [27]): inactive; MBC (Listeria monocytogenes [28]): 844 µM (≈ 400 µg/mL); MIC (Listeria monocytogenes [28]): 422 µM (≈ 200 µg/mL); MBC (Escherichia coli [29]): 422 µM (≈ 200 µg/mL); MIC (Escherichia coli [29]): 211 µM (≈ 100 µg/mL); inhibition zone (IZ) (Staphylococcus aureus [30]): inactive; MBC (Enterobacter cloacae [31]): 422 µM (≈ 200 µg/mL); MIC (Enterobacter cloacae [31]): 211 µM (≈ 100 µg/mL)
